From ChEMBL document CHEMBL4024783, “Alkylated Piperazines and Piperazine-Azole Hybrids as Antifungal Agents” (J Med Chem, 2018)
Converted amounts (≈) assume the structure as drawn.

Columns and labels:
Candida albicans [1] = assay: Antifungal activity against Candida albicans ATCC 10231 after 48 hrs in the presence of 10% FBS by broth dilution method; type: functional; conditions: ATCC 10231, 48 h
Candida albicans [2] = assay: Antibiofilm activity against voriconazole resistant Candida albicans ATCC 64124 sessile cells incubated for 24 hrs by XTT reduction assay; type: functional; conditions: ATCC 64124, 24 h
How it was run: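 Strain B grown overnight in YPD broth at 35 °C, diluted to OD600 0.1 (~10^6 CFU/mL), then grown statically for 24 h at 37 °C to form biofilm. Washed with PBS, then drug in RPMI 1640 at 0.12–62.5 µg/mL for 24 h at 37 °C. Read-out: XTT 0.5 mg/mL with menadione 1 µM, 2 h, A490. SMIC50/SMIC80 are 50%/80% decreases versus drug-free biofilm. Duplicate.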

Candida parapsilosis [3] = assay: Antifungal activity against Candida parapsilosis ATCC 22019 after 48 hrs by broth dilution method; type: functional; conditions: Lodderomyces parapsilosis, ATCC 22019, 48 h
Nakaseomyces glabratus = assay: Antifungal activity against Candida glabrata ATCC 2001 after 48 hrs by broth dilution method; type: functional, CBS 138; conditions: Nakaseomyces glabratus, CBS 138, 48 h
Candida albicans [4] = assay: Antifungal activity against Candida albicans ATCC 10231 after 48 hrs by broth dilution method; type: functional; conditions: ATCC 10231, 48 h
Aspergillus flavus = assay: Antifungal activity against Aspergillus flavus ATCC MYA-3631 after 48 hrs by broth dilution method; type: functional; conditions: ATCC MYA-3631, 48 h
Pichia kudriavzevii = assay: Antifungal activity against Candida krusei ATCC 6258 after 48 hrs by broth dilution method; type: functional; conditions: Pichia kudriavzevii, ATCC 6258, 48 h
How it was run: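 Yeasts tested per CLSI M27-A3 with minor changes. An overnight YPD culture (35 °C, 200 rpm) was adjusted to OD600 0.12 and diluted in MOPS-buffered RPMI 1640 (pH 7.0) to a final 1–2 × 10^3 CFU/mL. Compounds 0.015–31.3 µg/mL, DMSO <1.25%.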

Candida albicans [5] = assay: Ratio of MIC80 for voriconazole resistant Candida albicans ATCC 64124 sessile cells to MIC for voriconazole resistant Candida albicans ATCC 64124; type: functional
Aspergillus terreus = assay: Antifungal activity against Aspergillus terreus ATCC MYA-3633 after 48 hrs by broth dilution method; type: functional; conditions: Aspergillus terreus, ATCC MYA-3633, 48 h
How it was run: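 Molds tested per CLSI M38-A2. Spores were harvested from sporulating PDA cultures by filtering through glass wool and counted on a hemocytometer. Serial dilutions (0.03–31.3 µg/mL) were made in RPMI 1640 buffered to pH 7.0 with 0.165 M MOPS, final inoculum 5 × 10^5 CFU/mL.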

Aspergillus nidulans [6] = assay: Antifungal activity against Aspergillus nidulans ATCC 38163 after 48 hrs by broth dilution method; type: functional; conditions: Aspergillus nidulans, ATCC 38163, 48 h
How it was run: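 A. nidulans run per CLSI M38-A2. PDA spores were filtered through glass wool and counted by hemocytometer. Test range 0.03–31.3 µg/mL in MOPS-buffered RPMI 1640 (pH 7.0), final 5 × 10^5 CFU/mL.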

[7] = Aqueous solubility of the compound; type: physicochemical; conditions: buffer
[8] = Solubility of the compound in DMSO; type: physicochemical
Candida parapsilosis [9] = assay: Antifungal activity against Candida parapsilosis ATCC 22019 after 48 hrs in the presence of 10% FBS by broth dilution method; type: functional; conditions: Lodderomyces parapsilosis, ATCC 22019, 48 h
Candida albicans [10] = assay: Antifungal activity against itraconazole and fluconazole resistant Candida albicans ATCC 90819 after 48 hrs by broth dilution method; type: functional; conditions: Candida albicans, ATCC 90819, 48 h
How it was run: (§1)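 CLSI M27-A3 broth microdilution with minor modifications. Overnight YPD culture grown at 35 °C, 200 rpm, adjusted to OD600 0.12, diluted in RPMI 1640 buffered to pH 7.0 with 0.165 M MOPS to a final 1–2 × 10^3 CFU/mL. Test compounds at 0.015–31.3 µg/mL, 48 h at 35 °C, DMSO <1.25%. […] Triplicate.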

Aspergillus nidulans [11] = assay: Antifungal activity against Aspergillus nidulans ATCC 38163 after 48 hrs in the presence of 10% FBS by broth dilution method; type: functional; conditions: ATCC 38163, 48 h
Candida albicans [12] = assay: Antifungal activity against itraconazole and fluconazole resistant Candida albicans ATCC MYA-1237 after 48 hrs by broth dilution method; type: functional; conditions: Candida albicans, ATCC MYA-1237, 48 h; how it was run: as §1
Candida albicans [13] = assay: Antifungal activity against itraconazole and fluconazole susceptible Candida albicans ATCC MYA-2876 after 48 hrs by broth dilution method; type: functional; conditions: Candida albicans, ATCC MYA-2876, 48 h
Candida albicans [14] = assay: Ratio of MIC in presence of 10% FBS to MIC in absence of 10% FBS for Candida albicans ATCC 10231; type: functional
How it was run: (§2)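 MIC broth dilution run in parallel in RPMI 1640 with or without 10% fetal bovine serum against C. albicans ATCC 10231, C. parapsilosis ATCC 22019 and A. nidulans ATCC 38163.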

Candida albicans [15] = assay: Antifungal activity against itraconazole and fluconazole susceptible Candida albicans ATCC MYA-2310 after 48 hrs by broth dilution method; type: functional; conditions: Candida albicans, ATCC MYA-2310, 48 h
Candida albicans [16] = assay: Antifungal activity against itraconazole and fluconazole resistant Candida albicans ATCC MYA-1003 after 48 hrs by broth dilution method; type: functional; conditions: Candida albicans, ATCC MYA-1003, 48 h; how it was run: as §1
Candida parapsilosis [17] = assay: Ratio of MIC in presence of 10% FBS to MIC in absence of 10% FBS for Candida parapsilosis ATCC 22019; type: functional; how it was run: as §2
Candida albicans [18] = assay: Antifungal activity against Candida albicans ATCC 64124 after 48 hrs by broth dilution method; type: functional; conditions: Candida albicans, ATCC 64124, 48 h; how it was run: as §1
BEAS-2B = assay: Cytotoxicity against human BEAS2B cells up to 31 ug/ml after 24 hrs by resazurin-based fluorescence assay; type: cell-based
How it was run: (§3)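 Cells grown in DMEM with 10% FBS at 37 °C, 5% CO2, and seeded at 10000 (HEK-293) or 3000 (BEAS-2B, A549) per well. After 16 h, exposed 24 h to 0.13–31 µg/mL final in medium with 0.1–0.4% DMSO. Resazurin added for 6–10 h; fluorescence read at 560/590 nm and survival normalized to DMSO control after background subtraction. Triton X-100 12.5% v/v positive control; duplicate.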

Aspergillus nidulans [19] = assay: Ratio of MIC in presence of 10% FBS to MIC in absence of 10% FBS for Aspergillus nidulans ATCC 38163; type: functional; how it was run: as §2
A549 = assay: Cytotoxicity against human A549 cells up to 31 ug/ml after 24 hrs by resazurin-based fluorescence assay; type: cell-based; conditions: a549, 24 h; how it was run: as §3
HEK293 = assay: Cytotoxicity against HEK293 cells up to 31 ug/ml after 24 hrs by resazurin-based fluorescence assay; type: cell-based; conditions: human, hek293, 24 h; how it was run: as §3

CCCCCCCCCCN1CCN(CC(O)(Cn2cncn2)c2ccc(Cl)cc2Cl)CC1 (stereo not drawn)
MIC (Candida albicans [1]): 1.95 µg/mL | MIC50 (Candida albicans [2]): 15.6 µg/mL (≈ 31.4 µM) | MIC80 (Candida albicans [2]): 31.3 µg/mL (≈ 63 µM) | MIC (Candida parapsilosis [3]): 0.48 µM (≈ 0.238 µg/mL) | MIC (Nakaseomyces glabratus): 2 µM (≈ 0.993 µg/mL) | MIC (Candida albicans [4]): 3.9 µM (≈ 1.94 µg/mL) | MIC (Aspergillus flavus): 7.9 µM (≈ 3.92 µg/mL) | MIC (Pichia kudriavzevii): 3.9 µM (≈ 1.94 µg/mL) | Ratio (Candida albicans [5]): 1 - 2 | MIC (Aspergillus terreus): 7.9 µM (≈ 3.92 µg/mL) | MIC (Aspergillus nidulans [6]): 7.9 µM (≈ 3.92 µg/mL) | solubility [7]: Soluble | solubility [8]: Soluble | MIC (Candida parapsilosis [9]): 0.24 µg/mL | MIC (Candida albicans [10]): 7.9 µM (≈ 3.92 µg/mL) | MIC (Aspergillus nidulans [11]): 3.9 µg/mL

CCCCCCCCCCCCN1CCNCC1
MIC (Candida albicans [12]): 15.3 µM (≈ 3.89 µg/mL) | MIC (Candida albicans [1]): 3.9 µg/mL | MIC50 (Candida albicans [2]): 7.8 µg/mL (≈ 30.7 µM) | MIC80 (Candida albicans [2]): 31.3 µg/mL (≈ 123 µM) | MIC (Candida albicans [13]): 15.3 µM (≈ 3.89 µg/mL) | MIC (Candida parapsilosis [3]): 7.7 µM (≈ 1.96 µg/mL) | MIC (Nakaseomyces glabratus): 7.7 µM (≈ 1.96 µg/mL) | Ratio (Candida albicans [14]): 2 - 8 | MIC (Candida albicans [15]): 15.3 µM (≈ 3.89 µg/mL) | MIC (Candida albicans [4]): 7.7 µM (≈ 1.96 µg/mL) | MIC (Aspergillus flavus): 15.3 µM (≈ 3.89 µg/mL) | MIC (Candida albicans [16]): 15.3 µM (≈ 3.89 µg/mL) | Ratio (Candida parapsilosis [17]): 2 - 8 | MIC (Pichia kudriavzevii): 7.7 µM (≈ 1.96 µg/mL) | Ratio (Candida albicans [5]): 1 - 4 | MIC (Aspergillus terreus): 30.7 µM (≈ 7.81 µg/mL) | MIC (Candida albicans [18]): 30.7 µM (≈ 7.81 µg/mL) | MIC (Aspergillus nidulans [6]): 7.7 µM (≈ 1.96 µg/mL) | solubility [7]: Soluble | solubility [8]: Soluble | Activity (BEAS-2B): Toxic | Ratio (Aspergillus nidulans [19]): 2 - 8 | Activity (A549): Toxic | MIC (Candida albicans [10]): 30.7 µM (≈ 7.81 µg/mL) | Activity (HEK293): Toxic

CCCCCCCCCCCCCCN1CCNCC1
MIC (Candida albicans [12]): 6.9 µM (≈ 1.95 µg/mL) | MIC (Candida albicans [1]): 7.8 µg/mL | MIC50 (Candida albicans [2]): 15.6 µg/mL (≈ 55.2 µM) | MIC80 (Candida albicans [2]): 62.5 µg/mL (≈ 221 µM) | MIC (Candida albicans [13]): 3.5 µM (≈ 0.989 µg/mL) | MIC (Candida parapsilosis [3]): 3.5 µM (≈ 0.989 µg/mL) | MIC (Nakaseomyces glabratus): 3.5 µM (≈ 0.989 µg/mL) | Ratio (Candida albicans [14]): 2 - 8 | MIC (Candida albicans [15]): 3.5 µM (≈ 0.989 µg/mL) | MIC (Candida albicans [4]): 3.5 µM (≈ 0.989 µg/mL) | MIC (Aspergillus flavus): 3.5 µM (≈ 0.989 µg/mL) | MIC (Candida albicans [16]): 6.9 µM (≈ 1.95 µg/mL) | Ratio (Candida parapsilosis [17]): 2 - 8 | MIC (Pichia kudriavzevii): 3.5 µM (≈ 0.989 µg/mL) | Ratio (Candida albicans [5]): 16 - 64 | MIC (Aspergillus terreus): 3.5 µM (≈ 0.989 µg/mL) | MIC (Candida albicans [18]): 3.5 µM (≈ 0.989 µg/mL) | MIC (Aspergillus nidulans [6]): 3.5 µM (≈ 0.989 µg/mL) | solubility [7]: Soluble | solubility [8]: Soluble | Activity (BEAS-2B): Toxic | MIC (Candida parapsilosis [9]): 7.8 µg/mL | Ratio (Aspergillus nidulans [19]): 2 - 8 | Activity (A549): Toxic | MIC (Candida albicans [10]): 6.9 µM (≈ 1.95 µg/mL) | MIC (Aspergillus nidulans [11]): 7.8 µg/mL | Activity (HEK293): Toxic
